Laboratory results as given in ChEMBL document CHEMBL4428138, “Design, Synthesis, and Antitumor Evaluation of 4-Amino-(1H)-pyrazole Derivatives as JAKs Inhibitors” (ACS Med Chem Lett, 2016).
One block for each compound: values may come before it.

Experiments:
HEL [1] = assay: Antiproliferative activity against HEL cells harboring JAK2 V617F mutant at 5 uM after 48 hrs by MTT assay; format: functional, Homo sapiens
PC-3 = assay: Antiproliferative activity against human PC3 cells after 48 hrs by MTT assay; format: functional, cell-based; conditions: PC-3, 48 h
Procedure, shortened: (§1)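 Panel: human prostate cancer PC-3, breast cancer MCF-7, erythroleukemia HEL, myelogenous leukemia K562 and lymphoid leukemia MOLT4 lines. Cells were exposed to compound for 48 h with MTT read-out.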

MCF7 = assay: Antiproliferative activity against human MCF7 cells after 48 hrs by MTT assay; format: functional, cell-based; conditions: MCF7, 48 h; procedure, shortened: as §1
HEL [2] = assay: Antiproliferative activity against HEL cells harboring JAK2 V617F mutant after 48 hrs by MTT assay; format: functional, cell-based; conditions: Homo sapiens; procedure, shortened: as §1
K562 = assay: Antiproliferative activity against human K562 cells after 48 hrs by MTT assay; format: functional, cell-based; conditions: K562, 48 h; procedure, shortened: as §1
MOLT-4 = assay: Antiproliferative activity against human MOLT4 cells after 48 hrs by MTT assay; format: functional, cell-based; conditions: MOLT-4, 48 h; procedure, shortened: as §1
[3] = biological target: Tyrosine-protein kinase ABL1 (Homo sapiens) (UniProt P00519); assay: Inhibition of ABL (unknown origin) at 20 nM relative to control
[4] = biological target: ALK tyrosine kinase receptor (Homo sapiens) (UniProt Q9UM73); assay: Inhibition of ALK (unknown origin) at 20 nM relative to control
[5] = biological target: RAC-alpha serine/threonine-protein kinase (Homo sapiens) (UniProt P31749); assay: Inhibition of AKT1 (unknown origin) at 20 nM relative to control
Chain of RAC-alpha serine/threonine-protein kinase (Homo sapiens) (P31749 whole entry): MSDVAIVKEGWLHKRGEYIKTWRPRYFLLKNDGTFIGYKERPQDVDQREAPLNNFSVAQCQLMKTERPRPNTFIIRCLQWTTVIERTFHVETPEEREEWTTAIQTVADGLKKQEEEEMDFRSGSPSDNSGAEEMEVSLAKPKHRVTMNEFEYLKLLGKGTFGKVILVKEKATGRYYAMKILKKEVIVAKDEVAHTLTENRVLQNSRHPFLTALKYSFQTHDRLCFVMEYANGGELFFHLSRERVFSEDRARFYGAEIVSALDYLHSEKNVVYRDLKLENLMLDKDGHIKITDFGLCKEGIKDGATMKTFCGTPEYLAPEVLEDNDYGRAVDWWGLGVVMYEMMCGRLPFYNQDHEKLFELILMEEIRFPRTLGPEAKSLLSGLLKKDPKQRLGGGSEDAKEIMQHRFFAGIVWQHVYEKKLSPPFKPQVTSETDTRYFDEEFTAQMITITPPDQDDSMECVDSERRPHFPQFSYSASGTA

[6] = biological target: Cyclin-dependent kinase 4 (Homo sapiens) (UniProt P11802); assay: Inhibition of CDK4 (unknown origin) at 20 nM relative to control
Chain of Cyclin-dependent kinase 4 (Homo sapiens) (P11802 whole entry): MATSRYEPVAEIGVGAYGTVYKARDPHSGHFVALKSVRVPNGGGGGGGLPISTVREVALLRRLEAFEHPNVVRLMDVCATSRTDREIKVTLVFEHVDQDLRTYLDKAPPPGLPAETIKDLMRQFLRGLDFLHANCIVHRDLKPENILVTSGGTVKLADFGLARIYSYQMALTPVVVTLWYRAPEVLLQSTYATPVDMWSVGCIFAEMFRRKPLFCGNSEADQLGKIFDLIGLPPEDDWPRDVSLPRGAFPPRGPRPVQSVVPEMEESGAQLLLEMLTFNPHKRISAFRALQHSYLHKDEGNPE

[7] = biological target: Mast/stem cell growth factor receptor Kit (Homo sapiens) (UniProt P10721); assay: Inhibition of c-Kit (unknown origin) at 20 nM relative to control
[8] = biological target: Hepatocyte growth factor receptor (Homo sapiens) (UniProt P08581); assay: Inhibition of c-Met (unknown origin) at 20 nM relative to control
Chain of Hepatocyte growth factor receptor (Homo sapiens) (P08581 whole entry): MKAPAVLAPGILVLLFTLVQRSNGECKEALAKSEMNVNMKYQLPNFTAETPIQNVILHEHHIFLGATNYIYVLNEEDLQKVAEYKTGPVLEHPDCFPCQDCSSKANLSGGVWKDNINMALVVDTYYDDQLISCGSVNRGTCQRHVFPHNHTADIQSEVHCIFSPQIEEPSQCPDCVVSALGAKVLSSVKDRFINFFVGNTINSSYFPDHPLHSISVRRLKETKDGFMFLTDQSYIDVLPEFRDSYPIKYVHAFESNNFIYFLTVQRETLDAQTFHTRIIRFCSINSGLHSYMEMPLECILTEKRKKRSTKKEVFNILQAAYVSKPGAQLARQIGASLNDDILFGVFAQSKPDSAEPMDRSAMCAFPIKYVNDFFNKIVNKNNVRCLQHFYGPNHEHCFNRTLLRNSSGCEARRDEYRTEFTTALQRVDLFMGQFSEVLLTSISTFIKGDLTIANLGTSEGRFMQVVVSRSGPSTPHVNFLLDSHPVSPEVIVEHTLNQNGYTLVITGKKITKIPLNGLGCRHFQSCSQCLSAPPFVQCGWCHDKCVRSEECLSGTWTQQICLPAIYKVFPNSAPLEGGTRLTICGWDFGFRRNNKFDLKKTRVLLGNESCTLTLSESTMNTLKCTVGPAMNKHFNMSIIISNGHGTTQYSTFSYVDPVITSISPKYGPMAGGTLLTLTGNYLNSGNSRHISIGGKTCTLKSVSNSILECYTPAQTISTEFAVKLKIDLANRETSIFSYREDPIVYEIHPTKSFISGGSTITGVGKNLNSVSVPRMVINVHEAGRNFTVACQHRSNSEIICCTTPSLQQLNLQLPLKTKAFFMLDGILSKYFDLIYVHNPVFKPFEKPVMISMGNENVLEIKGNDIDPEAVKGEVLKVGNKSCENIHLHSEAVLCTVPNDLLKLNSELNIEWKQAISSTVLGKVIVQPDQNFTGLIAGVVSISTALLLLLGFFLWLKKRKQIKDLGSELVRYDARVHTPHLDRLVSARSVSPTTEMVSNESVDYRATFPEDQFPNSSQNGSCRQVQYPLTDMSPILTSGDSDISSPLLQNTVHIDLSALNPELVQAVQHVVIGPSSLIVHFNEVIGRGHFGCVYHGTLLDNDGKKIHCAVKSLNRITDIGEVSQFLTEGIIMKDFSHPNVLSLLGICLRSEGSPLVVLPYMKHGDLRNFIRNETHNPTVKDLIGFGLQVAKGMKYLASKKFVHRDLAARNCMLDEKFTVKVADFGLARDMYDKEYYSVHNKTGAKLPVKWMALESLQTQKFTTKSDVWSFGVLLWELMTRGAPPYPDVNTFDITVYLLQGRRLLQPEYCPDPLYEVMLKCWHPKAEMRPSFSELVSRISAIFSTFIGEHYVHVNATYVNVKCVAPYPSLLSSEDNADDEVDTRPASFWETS

[9] = biological target: Epidermal growth factor receptor (Homo sapiens) (UniProt P00533); assay: Inhibition of EGFR (unknown origin) at 20 nM relative to control
[10] = biological target: Focal adhesion kinase 1 (Homo sapiens) (UniProt Q05397); assay: Inhibition of FAK (unknown origin) at 20 nM relative to control
Chain of Focal adhesion kinase 1 (Homo sapiens) (Q05397 2-1052 limits assumed): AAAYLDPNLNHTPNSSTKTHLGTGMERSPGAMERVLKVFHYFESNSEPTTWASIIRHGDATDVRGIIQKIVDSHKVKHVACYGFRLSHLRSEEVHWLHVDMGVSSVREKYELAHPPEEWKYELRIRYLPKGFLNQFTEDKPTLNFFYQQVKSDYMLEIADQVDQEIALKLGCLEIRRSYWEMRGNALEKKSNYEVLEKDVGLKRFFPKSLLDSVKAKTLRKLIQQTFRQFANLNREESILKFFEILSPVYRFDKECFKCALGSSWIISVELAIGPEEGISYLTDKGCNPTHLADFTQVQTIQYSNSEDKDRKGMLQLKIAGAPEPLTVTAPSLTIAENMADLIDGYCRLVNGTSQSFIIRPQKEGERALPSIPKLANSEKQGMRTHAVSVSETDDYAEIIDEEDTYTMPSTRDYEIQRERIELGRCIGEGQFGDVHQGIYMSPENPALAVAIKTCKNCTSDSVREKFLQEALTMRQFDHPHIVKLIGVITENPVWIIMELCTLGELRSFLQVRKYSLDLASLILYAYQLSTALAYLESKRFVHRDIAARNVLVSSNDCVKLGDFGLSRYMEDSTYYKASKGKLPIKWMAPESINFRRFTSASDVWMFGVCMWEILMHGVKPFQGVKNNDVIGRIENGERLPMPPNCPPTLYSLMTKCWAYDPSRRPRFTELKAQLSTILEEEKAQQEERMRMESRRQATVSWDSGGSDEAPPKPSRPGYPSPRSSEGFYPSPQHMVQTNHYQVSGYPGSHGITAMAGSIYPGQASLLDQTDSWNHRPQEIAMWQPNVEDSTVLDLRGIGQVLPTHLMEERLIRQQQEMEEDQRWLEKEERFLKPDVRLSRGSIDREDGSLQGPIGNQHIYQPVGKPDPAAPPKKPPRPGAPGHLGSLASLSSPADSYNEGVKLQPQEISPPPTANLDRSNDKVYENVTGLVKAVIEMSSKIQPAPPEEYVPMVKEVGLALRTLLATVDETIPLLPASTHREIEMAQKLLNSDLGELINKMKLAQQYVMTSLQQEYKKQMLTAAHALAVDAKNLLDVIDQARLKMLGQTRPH

[11] = biological target: Receptor-type tyrosine-protein kinase FLT3 (Homo sapiens) (UniProt P36888); assay: Inhibition of FLT3 (unknown origin) at 20 nM relative to control
[12] = biological target: Vascular endothelial growth factor receptor 2 (Homo sapiens) (UniProt P35968); assay: Inhibition of VEGFR2 (unknown origin) at 20 nM relative to control
[13] = biological target: Platelet-derived growth factor receptor alpha (Homo sapiens) (UniProt P16234); assay: Inhibition of PDGFRalpha (unknown origin) at 20 nM relative to control
[14] = biological target: RAF proto-oncogene serine/threonine-protein kinase (Homo sapiens) (UniProt P04049); assay: Inhibition of RAF1 (unknown origin) at 20 nM relative to control
[15] = biological target: Proto-oncogene tyrosine-protein kinase Src (Homo sapiens) (UniProt P12931); assay: Inhibition of SRC (unknown origin) at 20 nM relative to control
Chain of Proto-oncogene tyrosine-protein kinase Src (Homo sapiens) (P12931 2-536 limits assumed): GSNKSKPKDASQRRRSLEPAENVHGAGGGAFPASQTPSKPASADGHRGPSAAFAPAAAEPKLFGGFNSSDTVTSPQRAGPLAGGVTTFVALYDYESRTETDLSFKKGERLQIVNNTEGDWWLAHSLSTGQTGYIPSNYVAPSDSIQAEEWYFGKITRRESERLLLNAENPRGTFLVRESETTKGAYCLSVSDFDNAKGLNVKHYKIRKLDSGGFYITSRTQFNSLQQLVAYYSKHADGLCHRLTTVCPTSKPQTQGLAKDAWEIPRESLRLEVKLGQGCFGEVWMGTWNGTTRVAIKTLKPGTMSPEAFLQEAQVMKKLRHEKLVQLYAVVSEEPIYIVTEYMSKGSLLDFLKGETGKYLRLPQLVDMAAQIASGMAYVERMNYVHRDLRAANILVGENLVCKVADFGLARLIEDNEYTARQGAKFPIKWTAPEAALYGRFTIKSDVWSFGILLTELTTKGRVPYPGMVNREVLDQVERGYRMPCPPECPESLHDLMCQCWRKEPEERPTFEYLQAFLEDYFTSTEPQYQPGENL

[16] = biological target: Non-receptor tyrosine-protein kinase TYK2 (Homo sapiens) (UniProt P29597); assay: Inhibition of TYK2 (unknown origin) at 20 nM relative to control
Chain of Non-receptor tyrosine-protein kinase TYK2 (Homo sapiens) (P29597 whole entry): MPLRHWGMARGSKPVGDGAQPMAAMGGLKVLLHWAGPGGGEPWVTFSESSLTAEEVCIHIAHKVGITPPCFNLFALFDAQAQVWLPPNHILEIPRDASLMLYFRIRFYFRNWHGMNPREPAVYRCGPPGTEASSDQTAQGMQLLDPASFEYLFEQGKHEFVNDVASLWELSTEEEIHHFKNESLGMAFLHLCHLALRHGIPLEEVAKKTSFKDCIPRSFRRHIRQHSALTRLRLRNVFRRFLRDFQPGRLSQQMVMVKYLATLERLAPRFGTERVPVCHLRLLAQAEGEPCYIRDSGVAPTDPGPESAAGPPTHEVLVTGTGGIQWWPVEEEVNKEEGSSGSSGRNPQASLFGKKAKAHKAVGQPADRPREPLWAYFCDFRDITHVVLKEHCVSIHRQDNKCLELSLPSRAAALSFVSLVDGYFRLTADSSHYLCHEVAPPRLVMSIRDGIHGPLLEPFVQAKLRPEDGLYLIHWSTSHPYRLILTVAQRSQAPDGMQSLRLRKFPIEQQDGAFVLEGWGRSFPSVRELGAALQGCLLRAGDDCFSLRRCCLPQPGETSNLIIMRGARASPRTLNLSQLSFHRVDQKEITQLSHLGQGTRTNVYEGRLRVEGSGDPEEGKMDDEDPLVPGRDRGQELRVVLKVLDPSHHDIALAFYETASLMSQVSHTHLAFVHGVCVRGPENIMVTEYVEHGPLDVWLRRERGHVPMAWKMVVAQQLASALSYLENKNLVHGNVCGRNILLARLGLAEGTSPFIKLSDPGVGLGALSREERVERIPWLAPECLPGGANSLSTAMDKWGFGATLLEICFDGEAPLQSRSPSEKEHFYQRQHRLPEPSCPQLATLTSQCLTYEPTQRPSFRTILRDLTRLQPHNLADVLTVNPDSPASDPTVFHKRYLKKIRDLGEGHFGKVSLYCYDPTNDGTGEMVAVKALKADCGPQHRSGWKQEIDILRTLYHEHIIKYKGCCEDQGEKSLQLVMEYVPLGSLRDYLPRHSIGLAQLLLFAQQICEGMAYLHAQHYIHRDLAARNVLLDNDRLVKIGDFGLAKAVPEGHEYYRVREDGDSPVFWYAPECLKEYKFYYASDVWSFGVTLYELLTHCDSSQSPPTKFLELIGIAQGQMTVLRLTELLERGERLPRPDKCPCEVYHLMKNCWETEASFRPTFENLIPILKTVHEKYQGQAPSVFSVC

[17] = Selectivity ratio of IC50 for human PC3 cells to IC50 for HEL cells harboring JAK2 V617F mutant; format: functional
[18] = Selectivity ratio of IC50 for human MCF7 cells to IC50 for HEL cells harboring JAK2 V617F mutant; format: functional
[19] = Selectivity ratio of IC50 for human MOLT4 cells to IC50 for HEL cells harboring JAK2 V617F mutant; format: functional
[20] = Selectivity ratio of IC50 for human PC3 cells to IC50 for human K562 cells; format: functional
[21] = Selectivity ratio of IC50 for human MCF7 cells to IC50 for human K562 cells; format: functional
[22] = Selectivity ratio of IC50 for human MOLT4 cells to IC50 for human K562 cells; format: functional
[23] = biological target: Tyrosine-protein kinase JAK1 (Homo sapiens, UniProt P23458); assay: Inhibition of human recombinant JAK1 using Ulight-CAGAGAIETDKEYYTVKD as substrate by LANCE assay
[24] = biological target: Tyrosine-protein kinase JAK3 (Homo sapiens, UniProt P52333); assay: Inhibition of human recombinant JAK3 using Ulight-CAGAGAIETDKEYYTVKD as substrate by LANCE assay

SMILES: COc1ccc(Nc2nc(Nc3cn[nH]c3)nc3[nH]ccc23)cc1
Activity (HEL [1]): >50%

IC50 (PC-3): 1.13 µM
IC50 (MCF7): 1.1 µM
IC50 (K562): 1.29 µM
IC50 (MOLT-4): 1.26 µM
SMILES: Clc1ccccc1Nc1nc(Nc2cn[nH]c2)ncc1Cl
Activity (HEL [1]): >50%
IC50 (HEL [2]): 1.24 µM

SMILES: Clc1ccc(Nc2nc(Nc3cn[nH]c3)nc3ccccc23)cc1
Activity (HEL [1]): <50%

IC50 (PC-3): > 5 µM
IC50 (MCF7): > 5 µM
IC50 (K562): 10.3 µM
SMILES: N#CC[C@H](C1CCCC1)n1cc(-c2ncnc3[nH]ccc23)cn1 [RUXOLITINIB]
IC50 (HEL [2]): 2.62 µM

SMILES: COc1ccc(Nc2nc(Nc3cn[nH]c3)nc3ccccc23)cc1
Activity (HEL [1]): <50%

IC50 (PC-3): 10.4 µM
IC50 (K562): 3.79 µM
SMILES: Fc1cnc(Nc2cn[nH]c2)nc1Nc1ccc(Cl)cc1
Activity (HEL [1]): <50%
IC50 (HEL [2]): 3.96 µM

SMILES: Clc1ccccc1Nc1ccnc(Nc2cn[nH]c2)n1
Activity (HEL [1]): <50%

IC50 (PC-3): 1.03 µM
IC50 (MCF7): 1.87 µM
IC50 (K562): 1.86 µM
IC50 (MOLT-4): 3.28 µM
SMILES: Fc1ccc(Nc2nc(Nc3cn[nH]c3)ncc2Cl)cc1
Activity (HEL [1]): >50%
IC50 (HEL [2]): 1.18 µM

IC50 (MCF7): > 5 µM
IC50 (K562): > 8.3 µM
SMILES: Clc1cccc(Nc2nc(Nc3cn[nH]c3)nc3ccccc23)c1
Activity (HEL [1]): <50%
IC50 (HEL [2]): 9.71 µM

SMILES: Fc1cnc(Nc2cn[nH]c2)nc1Nc1ccccc1
Activity (HEL [1]): <50%

SMILES: N#Cc1ccccc1Nc1ccnc(Nc2cn[nH]c2)n1
Activity (HEL [1]): <50%

SMILES: c1ccc(Nc2nc(Nc3cn[nH]c3)nc3ccccc23)cc1
Activity (HEL [1]): <50%

SMILES: Clc1ccc(Nc2ccnc(Nc3cn[nH]c3)n2)cc1
Activity (HEL [1]): <50%

SMILES: C#Cc1cccc(Nc2ccnc(Nc3cn[nH]c3)n2)c1
Activity (HEL [1]): <50%

IC50 (PC-3): 5.38 µM
IC50 (MCF7): 3.66 µM
IC50 (K562): > 8.3 µM
IC50 (MOLT-4): > 5 µM
SMILES: Clc1cnc(Nc2cn[nH]c2)nc1Nc1ccccc1
Activity (HEL [1]): >50%
IC50 (HEL [2]): 5.93 µM

IC50 (PC-3): 4.47 µM
IC50 (MCF7): > 5 µM
IC50 (K562): 0.37 µM
IC50 (MOLT-4): > 5 µM
inhibition [3]: 3.1%
inhibition [4]: 15.1%
inhibition [5]: -3%
inhibition [6]: -5.3%
inhibition [7]: 0.6%
inhibition [8]: 6.3%
inhibition [9]: 8.3%
inhibition [10]: 7.4%
inhibition [11]: 15.2%
inhibition [12]: 0%
inhibition [13]: 11.9%
inhibition [14]: 3.7%
inhibition [15]: 12.6%
inhibition [16]: 34.6%
SMILES: c1ccc(Nc2nc(Nc3cn[nH]c3)nc3[nH]ccc23)cc1
Activity (HEL [1]): >50%
IC50 (HEL [2]): 0.35 µM
Ratio IC50 [17]: >10
Ratio IC50 [18]: >10
Ratio IC50 [19]: >10
Ratio IC50 [20]: >10
Ratio IC50 [21]: >10
Ratio IC50 [22]: >10

IC50 (PC-3): 2.3 µM
IC50 (K562): 2.08 µM
SMILES: COc1ccc(Nc2nc(Nc3cn[nH]c3)ncc2Cl)cc1
Activity (HEL [1]): >50%
IC50 (HEL [2]): 1.76 µM

SMILES: Clc1ccccc1CNc1nc(Nc2cn[nH]c2)nc2ccccc12
Activity (HEL [1]): <50%

SMILES: C#Cc1cccc(Nc2nc(Nc3cn[nH]c3)nc3ccccc23)c1
Activity (HEL [1]): <50%

IC50 (PC-3): 13.5 µM
IC50 (MCF7): > 5 µM
IC50 (K562): 3.72 µM
IC50 (MOLT-4): > 5 µM
SMILES: Clc1ccccc1CNc1nc(Nc2cn[nH]c2)nc2[nH]ccc12
Activity (HEL [1]): >50%

IC50 (PC-3): 2.57 µM
IC50 (MCF7): 1.93 µM
IC50 (K562): 1.7 µM
IC50 (MOLT-4): 1.37 µM
SMILES: Clc1ccc(Nc2nc(Nc3cn[nH]c3)ncc2Cl)cc1
Activity (HEL [1]): >50%
IC50 (HEL [2]): 1.53 µM

SMILES: COc1ccc(Nc2nc(Nc3cn[nH]c3)ncc2F)cc1
Activity (HEL [1]): <50%

SMILES: Clc1ccc(Nc2nc(Nc3cn[nH]c3)nc3[nH]ccc23)cc1
Activity (HEL [1]): >50%

IC50 [23]: 0.0034 µM
IC50 [24]: 0.0035 µM
IC50 (PC-3): 1.08 µM
IC50 (MCF7): 1.33 µM
IC50 (K562): 0.77 µM
IC50 (MOLT-4): 1.61 µM
inhibition [3]: -3.1%
inhibition [4]: 6.9%
inhibition [5]: 7.5%
inhibition [6]: 36.2%
inhibition [7]: 12.1%
inhibition [8]: 17.9%
inhibition [9]: 10.5%
inhibition [10]: 33.5%
inhibition [11]: 78.7%
inhibition [12]: 48.6%
inhibition [13]: 54.1%
inhibition [14]: -7.1%
inhibition [15]: 27%
inhibition [16]: 79.4%
SMILES: Clc1cccc(Nc2nc(Nc3cn[nH]c3)ncc2Cl)c1
Activity (HEL [1]): >50%
IC50 (HEL [2]): 1.08 µM
